Like-named read-outs stand apart in the source and are kept apart here. Marks after values point to notes of the source that are not given here.
Columns and labels:
[1] = Physicochemical properties
[2] = Quantitative tissue distribution; format: in vivo, mouse (NMRI); settings: for dose found in the carcasses: 24 h postdose
Summary of the method: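 Male and female NMRI mice got i.v. [14C]-test compound, 2.5 mg/kg (n = 3/time), with tissues excised at 0.1, 0.5, 2, 8 and 24 h. Larger organs were homogenized and small tissues taken whole. Carcasses were included. Samples were dried at about 60°C for 12 h, combusted in a sample oxidizer and read by LSC.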

[3] = Excretion of total radioactivity in monkey; format: in vivo, Cynomolgus monkey (Macaca fascicularis)
Summary of the method: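 Female Cynomolgus monkeys (n = 3) got a single i.v. bolus of [14C]-test compound, 2.0 mg/kg. Urine and feces were collected 0–8 h, 8–24 h, then in 24-h intervals to 120 h. Both were counted by LSC as in the mouse study, with feces dried and combusted first. Excretion was expressed as % of radioactive dose.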

[4] = Plasma pharmacokinetics in rat after i.v. bolus; format: in vivo, Wistar rat; settings: for clearance / half-life: in vivo
Summary of the method: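 Wistar rats, intravenous bolus. Plasma was sampled at 0.1, 0.25, 0.5, 1, 2, 4 and 6 h postadministration.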

[5] = Plasma pharmacokinetics in rabbit after i.v. infusion; format: in vivo, Chinchilla rabbit
Summary of the method: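 Chinchilla rabbits received a 4-h infusion into the ear vein at 50, 150 or 450 mg/kg/d. Plasma was sampled before and at 2, 4, 4.25, 4.5, 5, 7 and 10 h after infusion start.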

[6] = test system: human suspension hepatocytes; test: Uptake into human suspension hepatocytes; format: in vitro ADME
Summary of the method: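 Cryopreserved human hepatocytes in suspension, transporter function verified by the supplier. Test compound was applied at 10 μmol/L, 250 μmol/L and 10 mmol/L for 1 to 30 or 90 min. Cells were separated from buffer by the oil-layer method, and drug in both compartments was quantified over time by LC/MS/MS. Nonspecific transporter inhibition used rifampicin 20 μmol/L, cyclosporine A 20 μmol/L and quinidine 100 μmol/L.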

[7] = test system: sandwich‐cultured hepatocytes; test: Cytotoxicity test with lactate dehydrogenase; format: cell-based; settings: 250 μmol/L, up to 24 h
[8] = NADPH-dependent metabolism by mouse liver microsomes; format: in vitro ADME; settings: mice, 10 and 100 µM, up to 6 h
[9] = NADPH-dependent metabolism by monkey liver microsomes; format: in vitro ADME; settings: monkeys, 10 and 100 µM, up to 6 h
[10] = NADPH-dependent metabolism by human liver microsomes; format: in vitro ADME; settings: humans, 10 and 100 µM, up to 6 h
rat hepatocytes = test: Metabolism in cultured rat hepatocytes; format: in vitro ADME; settings: 1 and 10 µg/mL, up to 24 h
human hepatocytes = test: Metabolism in cultured human hepatocytes; format: in vitro ADME; settings: 1 and 10 µg/mL, up to 24 h
[11] = Biological stability of the radiolabel; format: in vivo, rat; settings: rats, within 72 h after dosing
[12] = ref Becker et al. 2015, cited from earlier work
[13] = human, male, 0–144 h, n = 5, listed as [^14C]‐cilengitide

In the case of CC(C)[C@H]1C(=O)N[C@@H](CCCN=C(N)N)C(=O)NCC(=O)N[C@@H](CC(=O)O)C(=O)N[C@H](Cc2ccccc2)C(=O)N1C [cilengitide, cyclo‐(Asp‐D‐Phe‐N‐MeVal‐Arg‐Gly)], the solubility [1] is reported as “high”, the “partition coefficient Po/w” value ([1]; octanol–water) is reported as 0.0096 and the “dose found in the carcasses” value ([2]; female mice) is reported as 0.4 % of the dose. The “dose found in the carcasses” value ([2]; male mice) was 0.8 % of the dose, the “concentrations in reproductive organs relative to plasma” value ([2]; mice, after 8 h) was 6–14 times higher and the “extent of renal excretion” value [3] was 56%. The “clearance as share of hepatic blood flow (hbf)” value [4] was “approximately 20%”, the level at 0.1 h ([4]; Wistar, plasma, iv, 2.5 mg/kg) was 5360 to 5870 ng/mL and the clearance [4] was 16.3 mL/min/kg. For the same compound, the half-life [4] was 30 min, the clearance ([4]; iv, 2.5 mg/kg) was roughly 16.3 mL/min/kg and the half-life ([4]; iv, 2.5 mg/kg) was 14.4 to 30 min. The level at 4 h ([5]; Chinchilla, rabbit, plasma, iv, 50 mg/kg) was 34200 to 38500 ng/mL, the “clearance in comparison to hbf” value ([5]; female rabbits) was roughly 15% and the clearance ([5]; rabbit, in vivo) was 6 mL/min/kg. For the same compound, the half-life ([5]; rabbit, in vivo, 450 mg/kg, apparent half‐life, rabbit, 450 mg/kg dose group) was roughly 60 min, the “active uptake in human hepatocytes” value [6] was “no active uptake” and the “dependency of uptake on drug concentration” value ([6]; 10 μmol/L, 250 μmol/L and 10 mmol/L) was “no clear dependency on drug concentration”. The “effect of inhibitor cocktail on distribution into hepatocytes” value ([6]; 20 μmol/L rifampicin, 20 μmol/L cyclosporine A, 100 μmol/L quinidine) was “no relevant inhibition”, the “time after which distribution into hepatocytes was almost complete” value ([6]; human suspension hepatocytes) was 1 to 4 min and the “uptake into human hepatocytes” value ([6]; suspension, 10 μmol/L, 250 μmol/L and 10 mmol/L) was “minor”. For the same compound, the “cell toxicity (LDH in cell culture medium)” value [7] was “does not cause cell toxicity”, the “metabolism by liver microsomes” value [8] was “poorly metabolized” and the “metabolism by liver microsomes” value [9] was “poorly metabolized”. The “metabolism by liver microsomes” value [10] was “poorly metabolized”, the “metabolism by cultured hepatocytes” value (rat hepatocytes) was “poorly metabolized” and the “metabolism by cultured hepatocytes” value (human hepatocytes) was “poorly metabolized”. The “dose exhaled as [^14C]‐CO2” value [11] was “less than 0.1 % of the dose”, the “dose recovered in urine as unchanged drug” value ([12]; human volunteers) was 77.5% and the “Excretion of radioactivity in feces” value ([12]; human, male, 0–24 h, n = 5) was “∼9.0 % dose”. The “Excretion of radioactivity, total” value ([12]; human, male, 0–24 h, n = 5) was “∼87 % dose”, the “Excretion of radioactivity in feces” value ([12]; human, male, 0–144 h, n = 5) was 15.5 % dose and the “Excretion of radioactivity in urine” value ([12]; human, male, 0–144 h, n = 5) was 79 % dose. For the same compound, the “Excretion of radioactivity in feces” value [12, 13] was 15.5 ^d % dose, the “Excretion of radioactivity in urine” value [12, 13] was 79.0 ^d % dose and the “extent of renal excretion” value ([12]; human) was ~ 80%. The “components found in human plasma and urine” value [12] was “parent compound was the only component found” and the “renal clearance compared with creatinine clearance of each subject” value [12] was “below the creatinine clearance”.

From PMC4804314 (Pharmacology Research & Perspectives, 2016)
